These results are taken from ChEMBL document CHEMBL3286371, “wALADin benzimidazoles differentially modulate the function of porphobilinogen synthase orthologs” (J Med Chem, 2014).

Experiment [1] addresses Delta-aminolevulinic acid dehydratase (Pseudomonas aeruginosa (strain ATCC 15692 / PAO1 / 1C / PRS 101 / LMG12228)) (UniProt Q59643). Briefly: Inhibition of Pseudomonas aeruginosa PAO1 recombinant PBGS assessed as inhibition of octamer-inducing effect of Mg2+ by nondenaturing PAGE analysis. The procedure, abridged: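 PaPBGS (3 μg) preincubated 20 min at 37 °C in assay buffer with 1 mM Mg2+, 100 mM K+ and wALADin1, no 5-ALA. Run on 7.5% nondenaturing PAGE at 4 °C for 15–20 h. Coomassie for oligomer state; in-gel activity with 500 μM 5-ALA stained with Ehrlich's reagent.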

For experiment [2], the target named is T1, Delta-aminolevulinic acid dehydratase (Wolbachia sp. subsp. Brugia malayi (strain TRS)) (UniProt Q5GSR3).
T1 sequence (whole entry): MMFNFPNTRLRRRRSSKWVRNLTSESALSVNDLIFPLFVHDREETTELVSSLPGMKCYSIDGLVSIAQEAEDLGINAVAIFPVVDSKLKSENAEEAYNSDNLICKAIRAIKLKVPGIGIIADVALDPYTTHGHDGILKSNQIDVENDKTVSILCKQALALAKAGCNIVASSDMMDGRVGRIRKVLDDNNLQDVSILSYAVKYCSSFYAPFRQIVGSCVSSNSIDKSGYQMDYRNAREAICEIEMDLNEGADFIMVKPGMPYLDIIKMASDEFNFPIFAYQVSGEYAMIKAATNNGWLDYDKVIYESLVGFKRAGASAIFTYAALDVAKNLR
Particulars: 25 to 2500 uM.

Experiment [3] addresses Delta-aminolevulinic acid dehydratase (Pseudomonas aeruginosa (strain ATCC 15692 / PAO1 / 1C / PRS 101 / LMG12228)) (UniProt Q59643). Briefly: Stimulation of Pseudomonas aeruginosa PAO1 recombinant PBGS using 5 mM 5-ALA as substrate assessed as increase in Vmax at 50 to 200 uM at pH 8 by Michaelis-Menten plot analysis in presence of MgCl2. The procedure, abridged:
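Mg2+ or substrate response curves recorded with and without wALADin1; VMAX, KM and Mg2+ affinity derived from the fits.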

Experiment [4] deals with T1, Delta-aminolevulinic acid dehydratase (Wolbachia sp. subsp. Brugia malayi (strain TRS)). Particulars: 25 to 2500 uM. The source holds these as a separate data set.
For experiment [5], the target named is T2, Delta-aminolevulinic acid dehydratase, chloroplastic (Pisum sativum) (UniProt P30124).
T2 sequence (whole entry): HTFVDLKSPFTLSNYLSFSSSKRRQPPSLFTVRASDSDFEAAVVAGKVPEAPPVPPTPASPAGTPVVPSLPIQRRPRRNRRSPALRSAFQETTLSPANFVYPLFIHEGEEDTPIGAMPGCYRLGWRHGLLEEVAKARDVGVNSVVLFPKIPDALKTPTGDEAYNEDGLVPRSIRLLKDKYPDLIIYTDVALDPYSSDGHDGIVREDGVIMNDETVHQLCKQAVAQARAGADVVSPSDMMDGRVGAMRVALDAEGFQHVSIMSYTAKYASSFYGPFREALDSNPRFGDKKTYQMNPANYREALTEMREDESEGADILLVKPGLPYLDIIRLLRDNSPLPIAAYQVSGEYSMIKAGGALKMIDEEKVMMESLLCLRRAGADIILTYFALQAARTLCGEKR
Briefly: Competitive inhibition of Pisum sativum PBGS using 5-ALA as substrate at 6.25 to 100 uM. Conditions: Lathyrus oleraceus.

Experiment [6] has as its target T2, Delta-aminolevulinic acid dehydratase, chloroplastic (Pisum sativum). Briefly: Inhibition of Pisum sativum PBGS using 10 mM 5-ALA as substrate assessed as decrease in enzyme activity at 6.25 to 100 uM in presence of MgCl2. Particulars: Lathyrus oleraceus.
For experiment [7], the target named is Delta-aminolevulinic acid dehydratase (Pseudomonas aeruginosa (strain ATCC 15692 / PAO1 / 1C / PRS 101 / LMG12228)) (UniProt Q59643). Briefly: Inhibition of Pseudomonas aeruginosa PAO1 recombinant PBGS using 0.2 mM 5-ALA as substrate assessed as reduction in Vmax at 50 to 200 uM at pH 7.5 by Michaelis-Menten plot analysis in presence of MgCl2. In short, it runs like this: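 PaPBGS under "standard inhibitory" conditions (100 mM Tris-HCl pH 7.5, 1 mM MgCl2, no KCl). 5-ALA varied for substrate-response curves at several wALADin1 levels; KM and VMAX derived from the fits. Incubation at 36 °C.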
Delta-aminolevulinic acid dehydratase (Pseudomonas aeruginosa (strain ATCC 15692 / PAO1 / 1C / PRS 101 / LMG12228)), sequence (Q59643 whole entry): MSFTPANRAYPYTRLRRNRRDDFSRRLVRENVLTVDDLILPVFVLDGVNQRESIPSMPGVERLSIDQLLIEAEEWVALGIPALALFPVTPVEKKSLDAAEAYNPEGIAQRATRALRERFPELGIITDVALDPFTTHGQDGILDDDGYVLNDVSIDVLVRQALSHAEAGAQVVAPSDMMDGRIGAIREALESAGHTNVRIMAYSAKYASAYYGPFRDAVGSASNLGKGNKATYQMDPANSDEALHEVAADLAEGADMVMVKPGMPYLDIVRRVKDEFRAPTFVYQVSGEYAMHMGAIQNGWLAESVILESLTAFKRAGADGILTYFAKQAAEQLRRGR

Experiment [8] shares this target. Description: Stimulation of Pseudomonas aeruginosa PAO1 recombinant PBGS assessed as stabilization of octameric form at 250 uM at pH 7 to 8.5 by nondenaturing PAGE analysis in presence of Mg2+ and K+.
Experiment [9] has as its target T3, Delta-aminolevulinic acid dehydratase (Wolbachia sp. subsp. Brugia malayi (strain TRS), UniProt Q5GSR3).
T3 sequence (Q5GSR3 whole entry): T1 sequence (whole entry)
Description: Inhibition of C-terminal His-tagged Wolbachia PBGS using 5-ALA as substrate.

For experiment [10], the target named is Delta-aminolevulinic acid dehydratase (Pseudomonas aeruginosa (strain ATCC 15692 / PAO1 / 1C / PRS 101 / LMG12228), UniProt Q59643). Description: Stimulation of Pseudomonas aeruginosa PAO1 recombinant PBGS using 5-ALA as substrate. The procedure, abridged: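 His-tagged PaPBGS at 150 nM subunit in 100 mM Tris-HCl pH 8.0 with 1 mM MgCl2, 100 mM KCl and 0.2 mM 5-ALA, 10 min at 36 °C, with turnover at most 30%. Porphobilinogen read with Ehrlich's reagent. Activity normalized to 6.7% DMSO control as 100%. EC50 from variable-slope agonist fit.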
Delta-aminolevulinic acid dehydratase (Pseudomonas aeruginosa (strain ATCC 15692 / PAO1 / 1C / PRS 101 / LMG12228), UniProt Q59643), sequence (Q59643 whole entry): as above

Experiment [11] has as its target T4, Delta-aminolevulinic acid dehydratase (Escherichia coli (strain K12)) (UniProt P0ACB2).
T4 sequence (whole entry): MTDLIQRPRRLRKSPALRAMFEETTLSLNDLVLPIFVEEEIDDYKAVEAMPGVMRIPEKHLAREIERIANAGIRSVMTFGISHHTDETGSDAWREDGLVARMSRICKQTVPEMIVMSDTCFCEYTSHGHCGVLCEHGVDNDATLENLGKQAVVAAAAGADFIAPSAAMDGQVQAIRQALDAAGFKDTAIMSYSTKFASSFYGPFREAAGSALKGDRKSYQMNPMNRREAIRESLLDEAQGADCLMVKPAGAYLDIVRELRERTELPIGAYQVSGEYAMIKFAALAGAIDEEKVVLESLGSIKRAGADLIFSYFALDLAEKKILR
Description: Stimulation of Escherichia coli recombinant PBGS using 5-ALA as substrate at 10 to 1000 uM at pH 8 in presence of MgCl2 and KCl.

Experiment [12] concerns the target Delta-aminolevulinic acid dehydratase (Yersinia enterocolitica W22703) (UniProt F4MUJ9). Briefly: Inhibition of Yersinia enterocolitica recombinant PBGS expressed in Escherichia coli using 5-ALA as substrate at 50 to 200 uM at pH 7 to 8.5 by buffer scan assay in presence of KCl.
In experiment [13] the target is T5, Delta-aminolevulinic acid dehydratase, chloroplastic (Pisum sativum, UniProt P30124).
T5 sequence (P30124 whole entry): T2 sequence (whole entry)
Description: Inhibition of Pisum sativum PBGS using 5-ALA as substrate. Set-up: species or system Lathyrus oleraceus. In short, it runs like this:
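Pea (P. sativum) PBGS at 300 nM subunit in 100 mM BTP-HCl pH 8.5 with 1 mM MgCl2, 5 mM DTT and 0.2 mM 5-ALA, 15 min at 36 °C. Porphobilinogen detected with Ehrlich's reagent. Activity normalized to 6.7% DMSO control as 100%. IC50 from variable-slope normalized-response fit.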

The target in experiment [14] is Delta-aminolevulinic acid dehydratase (Pseudomonas aeruginosa (strain ATCC 15692 / PAO1 / 1C / PRS 101 / LMG12228)) (UniProt Q59643). Briefly: Inhibition of Pseudomonas aeruginosa PAO1 recombinant PBGS using low 5-ALA level as substrate at 50 to 200 uM by buffer scan assay.

pEC50, pIC50: −log10 of the molar value. Active and inactive are the calls of the source. No cut-off for these calls is given here.

Delta-aminolevulinic acid dehydratase (Yersinia enterocolitica W22703), sequence (F4MUJ9 as listed by the source): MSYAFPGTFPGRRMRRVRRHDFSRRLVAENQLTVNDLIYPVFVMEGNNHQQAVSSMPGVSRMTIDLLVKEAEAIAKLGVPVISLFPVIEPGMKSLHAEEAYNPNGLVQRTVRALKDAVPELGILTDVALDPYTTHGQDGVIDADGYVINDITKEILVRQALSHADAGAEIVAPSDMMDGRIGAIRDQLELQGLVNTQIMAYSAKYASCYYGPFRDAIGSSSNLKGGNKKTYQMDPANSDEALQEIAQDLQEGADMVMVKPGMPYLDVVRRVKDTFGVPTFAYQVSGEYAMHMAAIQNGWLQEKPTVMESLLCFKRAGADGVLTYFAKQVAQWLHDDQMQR

For orientation: pIC50 means the IC50 on a negative log10 scale, so that one unit is a factor of ten. Higher therefore signals a small IC50. As a reminder, the pEC50 is the negative decadic logarithm of the EC50, by convention in mol/L. `O=C(O)c1ccc2c(c1)nc(CCNC(=O)c1cccs1)n2Cc1cccc(C(F)(F)F)c1`: the inhibition entry in experiment [1] is “Dose-dependent effect”. In addition, the inhibition result in experiment [2] was “inactive”. The result in experiment [3], in [8] and in experiment [11] was Active. Moreover, the inhibition entry in [4], in experiment [5], in experiment [6], in [7], in [12] and in [14] was “Active” each time. Moreover, the results for the pIC50 in experiment [9] and in experiment [13] were 4.95 and 4.97, respectively. For the same compound, the pEC50 in [10] is 4.16.
